Active and inactive are the calls of the source. The rule behind the calls is not given here.
Tests used:
HT-1080 = assay: Antiproliferative activity against human HT1080 cells after 48 hrs by SRB assay; assay type: functional, cell-based; conditions: HT-1080, 48 h
Summary of the method: (§1)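 Cells grown in DMEM with 5% FBS at 37 C; seeded per well at 2.5 x 10^3 (HT-1080), 4.0 x 10^3 (HT-29), 3.0 x 10^3 (M21) or 2.5 x 10^3 (MCF7). Drugs from 40 mM DMSO stock, serial dilutions, final 100 µM to 78 nM, DMSO <0.5%.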

M21 [1] = assay: Cell cycle arrest in human M21 cells assessed as accumulation at sub-G1 phase at 1.8 uM after 24 hrs by DAPI staining based flow cytometry relative to control; assay type: functional
Summary of the method: (§2)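 Flow cytometry in M21 cells seeded in six-well plates, allowed 24 h, then exposed 24 h to drug (2- or 5-fold IC50); DMSO 0.5% control. Trypsinized, PBS-washed, fixed in ice-cold EtOH, stained with 2 mg/mL DAPI in PBS; sub-G1, G0/G1, S and G2/M fractions measured on LSR II cytometer.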

M21 [2] = assay: Cell cycle arrest in human M21 cells assessed as accumulation at G2/M phase at 1.8 uM after 24 hrs by DAPI staining based flow cytometry relative to control; assay type: functional; summary of the method: as §2
M21 [3] = assay: Cell cycle arrest in human M21 cells assessed as accumulation at G0/G1 phase at 1.8 uM after 24 hrs by DAPI staining based flow cytometry relative to control; assay type: functional; summary of the method: as §2
M21 [4] = assay: Cell cycle arrest in human M21 cells assessed as accumulation at S phase at 1.8 uM after 24 hrs by DAPI staining based flow cytometry relative to control; assay type: functional; summary of the method: as §2
MCF7 = assay: Antiproliferative activity against human MCF7 cells after 48 hrs by SRB assay; assay type: functional, cell-based; conditions: MCF7, 48 h; summary of the method: as §1
M21 [5] = assay: Antiproliferative activity against human M21 cells after 48 hrs by SRB assay; assay type: functional, cell-based; conditions: M21, 48 h; summary of the method: as §1
M21 [6] = assay: Cell cycle arrest in human M21 cells assessed as accumulation at S phase at 2 times IC50 after 24 hrs by DAPI staining based flow cytometry relative to control
M21 [7] = assay: Cell cycle arrest in human M21 cells assessed as accumulation at G2/M phase at 2 times IC50 after 24 hrs by DAPI staining based flow cytometry relative to control
HT-29 = assay: Antiproliferative activity against human HT-29 cells after 48 hrs by SRB assay; assay type: functional, cell-based; conditions: HT-29, 48 h; summary of the method: as §1
M21 [8] = assay: Induction of DNA damage in human M21 cells assessed as increase in gammaH2Ax level at 5 times IC50 after 24 hrs by immunofluorescence based epifluorescence microscopy; assay type: functional, cell-based
Summary of the method: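 M21 cells (1 x 10^5) on fibronectin-coated (5 µg/mL, 1 h, 37 C) cover slides, 24 h attachment, then drug for 24 h; DMSO 0.25% in medium as control. Fixed with 3.7% formaldehyde, permeabilized with 0.1% saponin/3% BSA, mouse anti-H2AX pS139 (1:8000), DAPI nuclear stain; γH2AX foci imaged by epifluorescence microscopy.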

M21 [9] = assay: Cell cycle arrest in human M21 cells assessed as accumulation at sub-G1 phase at 2 times IC50 after 24 hrs by DAPI staining based flow cytometry relative to control
[10] = Alkylating activity at DNA (unknown origin) after 90 mins by colorimetric NBP assay relative to chlorambucil; assay type: functional
Summary of the method: (§3)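 NBP alkylation kinetics (Bardos colorimetric method): 400 nmol drug in 1 mL ethanol mixed with 1 mL NBP (10% v/v in 95% ethanol), 1 mL 50 mM acetate buffer pH 4.3 and 1 mL ethanol, kept on ice, then heated at 80 C in shaking water bath; stopped on ice 5 min after 0, 30, 60, 90 min. Rate constant from linear regression of absorbance curve; chlorambucil as positive control.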

M21 [11] = assay: Cell cycle arrest in human M21 cells assessed as accumulation at G0/G1 phase at 2 times IC50 after 24 hrs by DAPI staining based flow cytometry relative to control
[12] = Alkylating activity at DNA (unknown origin) after 90 mins by colorimetric NBP assay; assay type: functional; summary of the method: as §3

IC50 (HT-1080) [nM]	IC50 (MCF7) [nM]	IC50 (HT-29) [nM]	SMILES	Activity (M21 [1]) [%]	Activity (M21 [2]) [%]	Activity (M21 [3]) [%]	Activity (M21 [4]) [%]	IC50 (M21 [5]) [nM]	Activity (M21 [6]) [%]	Activity (M21 [7]) [%]	Activity (M21 [8])	Activity (M21 [9]) [%]	fold change (FC) [10]	Activity (M21 [11]) [%]	K [12] [×10⁻³ /s]
500	200	–	CC[C@@]1(O)C(=O)OCc2c1cc1n(c2=O)Cc2cc3c(CN(C)C)c(O)ccc3nc2-1 [TOPOTECAN]	0.1	22.8	45.2	31.9	–	–	–	–	–	–	–	–
140	1100	5300	CCNC(=O)Nc1ccc(S(=O)(=O)Oc2ccccc2I)cc1	–	–	–	–	5600	23.4	8.7	Active	0.3	42	67.6	0.12
